Screening results from PubChem BioAssay.
RanGTP-Impb inh – disruptors of Ran-importin-beta complex formation – biochemical, FRET, CFP-Ran, YFP-importin-beta, homogeneous, primary screen. cell-free CFP-Ran/YFP-importin-beta FRET ratio. inhibition, % (concentration not given with the values). hit rate 1.1% among 300,000. AID 2216;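 active means more than half of the replicate wells show a fall in the fluorescence ratio signal beyond about 16%, limit read from the data, passing the limit was not always enough; inconclusive means exactly half of the replicate wells pass the set limit; inactive means fewer than half of replicates pass the limit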;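 further: 0% = DMSO wells and 100% = Ran loaded with GDP instead of GTP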
Hck Nef HTS – blocks Nef-activated human Hck kinase; P08631; Recombinant Hck-YEEI plus Nef, Z-Lyte FRET kinase assay; inhibition, % at 20 µM; hit rate 0.68% among 220,000; AID 463187;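 active means Hck-Nef kinase inhibition above about 50%, limit read from the data; inactive means inhibition below that limit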;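 further: 0% = DMSO with Hck plus Nef and 100% = Hck alone without Nef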
Target sequence (P08631 whole entry, looked up): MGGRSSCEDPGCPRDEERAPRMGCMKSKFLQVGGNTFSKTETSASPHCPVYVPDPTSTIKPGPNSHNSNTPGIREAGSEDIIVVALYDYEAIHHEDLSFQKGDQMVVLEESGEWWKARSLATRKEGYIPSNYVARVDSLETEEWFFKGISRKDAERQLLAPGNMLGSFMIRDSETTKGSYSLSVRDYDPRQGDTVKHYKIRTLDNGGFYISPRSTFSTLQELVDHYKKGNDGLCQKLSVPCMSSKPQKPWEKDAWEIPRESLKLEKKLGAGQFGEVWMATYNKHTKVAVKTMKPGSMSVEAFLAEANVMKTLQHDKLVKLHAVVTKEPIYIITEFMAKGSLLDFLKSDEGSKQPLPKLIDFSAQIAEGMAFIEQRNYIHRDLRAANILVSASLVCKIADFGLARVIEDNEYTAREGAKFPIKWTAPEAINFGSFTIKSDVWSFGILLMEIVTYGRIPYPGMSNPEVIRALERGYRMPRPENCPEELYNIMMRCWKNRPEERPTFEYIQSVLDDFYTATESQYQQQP
Runt-CBFb FRET – blocks binding of human RUNX1 Runt domain to CBFb | Q01196+Q13951 | Cerulean-Runt/Venus-CBFb FRET ratio 530/480, 1 h | inhibition, % at 20 µM | hit rate 0.46% among 220,000 | AID 1496;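 active means inhibition over about 50% at 20 µM in the single-dose screen, limit read from the data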;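 further: 0% = DMSO wells and 100% = excess unlabeled CBFb competitor control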
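Reagent – Venus-CBFb binding partner, 100 nM · Assay system – Cerulean-tagged RUNX1 Runt domain (FRET donor) fusion protein · Input – 100 nM per protein · Incubation – two 1 h room-temperature incubations shielded from light · Measured by – FRET fluorescence · Medium – Tris buffer pH 7.5 with salts and BSA · Benchmarks – unlabeled CBFb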
Runt-SMMHC FRET – blocks binding of human RUNX1 Runt domain to CBFb-SMMHC. Q01196+Q13951. Cerulean-Runt/Venus-CBFb-SMMHC FRET ratio 530/480, 1 h. inhibition, % at 20 µM. hit rate 0.74% among 220,000. AID 1434;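 active means mean inhibition across duplicate retests at 20 µM reaching about 50%, limit read from the data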;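 further: 0% = DMSO wells and 100% = wells with excess untagged CBFb-SMMHC; inhibitors lower the FRET ratio by blocking Runt binding to CBFb-SMMHC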
Tb hexokinase – blocks Trypanosoma brucei hexokinase 1 activity; inhibition, % at 10 µM; hit rate 0.11% among 220,000; recombinant TbHK1, G6PDH-coupled NADH A340;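 active means inhibition of 50% or more in the single-dose primary screen; inactive means inhibition below 50%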
Active calls of the source: *; ? = inconclusive; . = not tested or not shown. This is a sample that favours compounds with a hit; in the whole collection about 1.9% have one here.

SMILES	RanGTP-Impb inh	Hck Nef HTS	Runt-CBFb FRET	Runt-SMMHC FRET	Tb hexokinase
COc1ccc(C(=O)c2sc3nc(C)cc(-c4cccs4)c3c2N)cc1OC	-102	-4	-66	-150	-13
C=CCSc1nc(N)c2c3c(sc2n1)CN(C)CC3	19*	.	.	.	.
CC1Cc2cc(/C(O)=C3/C(=O)C(=O)N(CCN4CCOCC4)C3c3ccc(N(C)C)cc3)ccc2O1 (stereo not drawn)	30*	.	.	.	.
CCc1nnc(NC(=O)c2sc3nc4c(cc3c2N)CCCCCC4)s1	8	45	30	61*	-7
COC(=O)C(C)(C(=O)OC)c1ccccc1[N+](=O)[O-]	6	-19	-1	1	32
CCC(=O)Nc1nnc(/C=C/c2ccc(OC)cc2)s1	1	2	-2	1	-17
CN1C(=O)/C(=C2/C=Cc3ccccc3N2CCCS(=O)(=O)O)SC1=S	-6	6	-2	-2	-15
Cc1ccc(CNc2ccc3c(c2)ncn3C)cc1	16*	1	21	7	-2
CC(=O)NNc1cc(N2CCOCC2)nc(N2CCOCC2)n1	83*	19	49	86*	2
CCC(=O)N1CC2(C)CN(C(=O)CC)CC(C)(C1)C2	17*	3	-1	3	3
CN(C)S(=O)(=O)c1cccc(NC(=O)c2cc3c(=O)n4ccccc4nc3s2)c1	6	17	-34	28	5
COc1ccc(N2CC(C)Cn3c2nc2c3c(=O)n(CCc3ccccc3)c(=O)n2C)cc1 (stereo not drawn)	41*	.	-4	-1	.
CCOC(=O)c1cc2c(ccc3ccccc32)oc1=O	?	23	85*	92*	-10
CCc1ccc(-c2cc(C(F)(F)F)n3nc(C(=O)Nc4c(C)nn(Cc5ccc(F)cc5)c4C)cc3n2)s1	58*	8	11	13	-8
Cc1cc2c3c(ccc(C)c3n1)N=CN2c1ccccc1	92*	2	65*	60*	-12
COC(=O)C1CCN(Cc2c(C(=O)N3C[C@@H](C)O[C@@H](C)C3)nc3ccc(Cl)cn23)CC1	2	.	.	.	.
Cc1ccc(NC(=O)C2c3ccccc3Oc3ccccc32)c(C)c1	1	-1	2	3	4
COc1c(C)cc(C(=O)C2CCCN(C(=O)c3cccc(-n4cccn4)c3)C2)cc1C (stereo not drawn)	4	-53	-4	1	-5
CN(C)CCCn1c(N)c(S(=O)(=O)c2ccccc2)c2nc3ccccc3nc21	1	85*	8	15	-28
COC(=O)c1ccsc1NC(=O)CCS(=O)(=O)c1ccccc1	6	.	.	.	.
C=CCNC(=S)NNC(=O)c1cccc(Br)c1	1	1	2	1	0
CC(C)CC1NC(=S)N(C2CCCCC2)C1=O (stereo not drawn)	-3	-1	0	-5	5
O=C(NCCCN1CCCCC1)c1ccc(CS(=O)c2ccc(Cl)cc2)o1 (stereo not drawn)	2	.	.	.	.
CCCn1nc(NC(=O)c2ccccn2)c2cc3cc(C)ccc3nc21	103*	12	48	94*	-20
Cc1ccc(NC(=O)Nc2ccon2)cc1Cl	2	.	.	.	.
SMILES	RanGTP-Impb inh	Hck Nef HTS	Runt-CBFb FRET	Runt-SMMHC FRET	Tb hexokinase
CCOc1ccc(C2CC(c3cccc(Cl)c3)n3nc(N)nc3N2)cc1 (stereo not drawn)	26*	0	-2	4	-1
CCc1cc(=O)oc2cc3oc(C)c(C)c3cc12	0	1	.	1	-8
CCOC(=O)c1cc2c(=O)n3ccccc3nc2n(Cc2ccccc2)c1=N	188*	28	18	63*	-5
Cc1ccc(S(=O)(=O)c2nnn3c2nc(NC2CCN(Cc4ccccc4)CC2)c2ccccc23)cc1C	4	.	.	.	.
Cc1cc(C)c2c(=O)n(CC(=O)NC3CCCC3)sc2n1	-2	-141	2	53*	-6
CCCc1cc(=O)oc2c(CN3CCOCC3)c(O)ccc12	5	65*	.	90*	-24
Nc1cc(-c2ccccc2)nn1Cc1ccccc1	32*	-16	-1	-2	10
Cc1ccc2nc3c(cc(C(=O)NCc4ccco4)c(=N)n3C3CCCC3)c(=O)n2c1	187*	.	.	.	.
CCOC(=O)C1=C(C)N=C2SC=C(C)N2C1c1ccc(OC)cc1 (stereo not drawn)	10	17	23	60*	-8
CCOc1ccc2nc(NCCNC(=O)CC)c(C#N)cc2c1	2	7	10	95*	17
